Screens: PubChem BioAssay, several laboratories
Hits are enriched below; roughly 1.8% of the tested compounds scored in any of these assays.
697 NFkB inh – lowers PMA/ionomycin-induced NF-kB signal in 697 B cells; 697 B-cell NF-kB luciferase reporter, 16 h; 330,000 compounds, 0.33% hits; inhibition, % at 4 µM; AID 435022; in the data active = inhibition above about 35%
GalR3 antag – antagonists of human GalR3; O60755; HEK293 GalR3-CNG cAMP membrane potential fluorescence; galR3 body fused to GalR1 C-terminus; inhibition, % at 3 µM; 360,000 compounds, 0.44% hits;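 active = inhibition above the screen-wide average plus 3 SD, cut at about 13% in these data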;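 also: forskolin and galanin both at EC90 stimulate the cells; cAMP rise reported by CNG channel membrane potential dye signal; 0% = forskolin plus galanin with DMSO and 100% = forskolin alone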
Target sequence (O60755 1-299 limits assumed): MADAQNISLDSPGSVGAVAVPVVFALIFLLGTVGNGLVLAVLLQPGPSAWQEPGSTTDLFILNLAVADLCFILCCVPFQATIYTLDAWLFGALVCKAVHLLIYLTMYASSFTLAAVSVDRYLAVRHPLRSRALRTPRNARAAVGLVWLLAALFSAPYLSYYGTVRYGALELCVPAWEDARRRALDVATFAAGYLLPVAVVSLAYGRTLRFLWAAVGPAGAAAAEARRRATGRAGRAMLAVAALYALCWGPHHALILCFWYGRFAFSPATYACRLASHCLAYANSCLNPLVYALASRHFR
Gli-Sufu antag – blocks Gli-Sufu signaling in a luciferase reporter; inhibition, % at 5 µM; Sufu-KO-LIGHT fibroblasts, Gli luciferase reporter luminescence; 340,000 compounds, 0.74% hits;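 active = inhibition above about 55%, limit read from the data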;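 also: 0% = DMSO-treated cells and 100% = wells with medium but no cells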
NR2E3 ag-1 – activates human NR2E3 receptor; Q9Y5X4; CHO-S Gal4-NCOR/VP16-NR2E3 two-hybrid, luciferase; inhibition of corepressor binding, % at 3.98 µM; 360,000 compounds, 0.35% hits;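 active = inhibition above the mean of all tested compounds plus 3 SD, cut at about 70% in these data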;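 also: 0% = DMSO with NR2E3 transfected cells and 100% = cells lacking NR2E3 construct; higher means lower luciferase signal from less NR2E3 corepressor binding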
NR2E3 ag-2 – activates human photoreceptor nuclear receptor NR2E3; Q9Y5X4; 320,000 compounds, 0.12% hits; AID 2300; inhibition of corepressor binding, % at 4.78 µM; GST-NR2E3/biotin-RetCOR TR-FRET, 1536-well;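 active = percent inhibition above the cutoff of mean plus 3 SD of all tested compounds, set per screening campaign, cut at about 20% in these data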;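 also: 0% = DMSO wells and 100% = biotin wells as full block of FRET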
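system = GST-tagged NR2E3 plus biotinylated RetCOR corepressor | input = 1.35 nM GST-NR2E3 | also added = 7 nM biotin-RetCOR | schedule = 5 h incubation at 4 °C | measured by = TR-FRET with europium anti-GST and streptavidin-D2, 340 nm excitation | read-out = percent loss of FRET ratio relative to control wells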
Jurkat NFkB inh – lowers PMA/ionomycin-induced NF-kB signal in Jurkat cells | AID 435003 | 330,000 compounds, 0.53% hits | inhibition, % at 4 µM | PMA/ionomycin-induced NF-kB luciferase reporter, luminescence; in the data active = inhibition above about 50%
GalR3 antag conf – confirmation of human galanin receptor 3 antagonists; inhibition, % at 3 µM; HEK293 GalR3 CNG cAMP biosensor, membrane potential fluorescence; galR3 fused to GalR1 carboxy tail; challenged with forskolin and galanin at EC90; shares compounds with GalR3 antag; 1,600 compounds, 59% hits; AID 652245;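 active = inhibition above the primary screen's cutoff, the mean inhibition of all screened compounds plus 3 SD, cut at about 13% in these data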;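 also: 0% = forskolin plus galanin and 100% = forskolin alone with DMSO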
CNG parental – parental cell agonism counter-screen for GalR3 antagonists; activation, % at 3 µM; HEK293-CNG parental cells, cAMP membrane potential fluorescence; normalised: DMSO wells 0%, forskolin wells 100%; 1,600 compounds, 10% hits; shares compounds with GalR3 antag; in the data active = activation above about 1.3%
* hit, by the source's call; x = no result shown.

SMILES	697 NFkB inh	GalR3 antag	Gli-Sufu antag	NR2E3 ag-1	NR2E3 ag-2	Jurkat NFkB inh	GalR3 antag conf	CNG parental
CCOC(=O)c1c(C)c2c(n1C)CCC/C2=N\O	-6.2	65.9*	-6.9	-5.9	-1.0	0.4	32.3*	0.0
Cc1ccc(CNC(=O)c2[nH]c(C(F)(F)F)nc2-c2ccccc2)cc1	x	-5.0	x	24.2	x	x	x	x
COc1ccccc1OCCNC(=O)c1ccc(C)o1	-0.3	-5.2	-12.3	-16.4	-0.6	-6.7	x	x
Cc1cc(/C=C(\C#N)C(=O)NCc2ccco2)c(C)n1-c1ccc(C(=O)O)cc1	-6.9	x	-3.7	-16.0	1.7	-34.6	8.2	0.4
COc1ccc(-c2noc(N3CCC(C(=O)Nc4ccccc4F)CC3)n2)cc1	24.3	x	-8.5	9.2	0.8	10.4	x	x
COc1ccc(/C=C2\SC(=S)N(CCCC(=O)Nc3cc(C)on3)C2=O)cc1OC	2.6	-8.2	33.1	1.6	2.7	-12.6	x	x
CCC(=O)N1CCc2cc(S(=O)(=O)Nc3ccccc3C)ccc21	-18.7	-13.2	-3.4	-20.5	2.4	-3.5	x	x
COc1ccc(C(=O)Nc2ccc(S(=O)(=O)N3CCc4ccccc43)cc2)cc1	-44.0	30.2*	-12.2	15.2	1.9	29.9	85.8*	-1.6
COc1ccc(NC(=O)c2ccc(-c3c(C)noc3C)c3ccoc23)cn1	x	44.0*	x	-1.9	x	x	8.5	0.9
COc1cc(C(Nc2ccc(S(=O)(=O)NCC3CCCO3)cc2)C(=O)NC(C)(C)C)cc(OC)c1OC (stereo not drawn)	20.3	15.9*	3.5	6.3	-0.8	7.2	9.8	0.1
Cc1cccc(C)c1OCCn1nc(C(=O)O)c2ccccc2c1=O	-152.0	16.1*	1.1	-9.1	6.3	0.2	24.1*	0.3
CN1CCCCC(NC(=O)c2ccc(Cl)cc2Cl)C1=O (stereo not drawn)	x	-5.4	x	x	x	x	x	x
COc1ccccc1CNC(=O)c1cc(-c2cc(F)ccc2OC(C)C)n[nH]1	x	-1.0	x	8.3	x	x	x	x
CCOC(=O)c1ccc(NC(=O)c2ccc(C)c(S(=O)(=O)N3CCOCC3)c2)cc1	-17.4	98.4*	-12.4	27.3	1.0	49.4	106.8*	-0.3
C[C@@H]1Cn2cnc(C(=O)N3CCN(C(=O)OC(C)(C)C)CC3)c2C(=O)N1	x	-4.5	x	x	x	x	x	x
Cc1ccc(S(=O)(=O)N2CCOCC2)cc1C(=O)N1CCN(S(=O)(=O)c2cccs2)CC1	22.8	13.1*	10.2	-2.7	1.2	17.5	-0.2	0.1
COC(=O)[C@]12C[C@H](CC(=O)NCC3CCCCC3)C(=O)N(CCC3=CCCCC3)C1=C[C@H](COCc1ccccc1)O[C@@H]2C	x	-5.0	x	x	x	x	x	x
Cc1cc(Cl)c(S(=O)(=O)NC2CCCC2)cc1OCC(=O)NC1CCCCC1	-28.0	65.6*	21.9	36.5	0.5	33.7	46.9*	0.2
O=S(=O)(c1ccccc1)N1CCCc2nc(-c3ccc(F)cc3)ccc21	x	-5.9	x	x	x	x	x	x
CNc1nc2c(N)ncnc2n1[C@H]1O[C@@H](CO)[C@H](O)[C@@H]1O	2.7	26.1*	-19.9	-30.0	2.5	10.8	39.9*	0.3
CCCNC(=O)C(=O)Nc1ccc2c(c1)N(S(=O)(=O)c1cccs1)CCC2	-25.3	-6.5	-17.4	-39.1	-3.9	45.4	x	x
C[C@H]1CN=C2N(CCNC(=O)CCC3CCCCC3)[C@H](Cc3ccc(O)cc3)CN21	20.0	17.3*	6.3	8.5	4.8	-1.6	2.5	0.2
CC[n+]1c(C)sc2c3ccsc3ccc21	11.4	-6.0	-7.0	-1.9	2.2	0.4	x	x
Cc1cc2c(nc1C)CCCN2S(=O)(=O)c1ccccc1	x	-4.0	x	x	x	x	x	x
